Compounds with a hit are over-represented: about 0.79% of the library has one in this group of screens.
mIAP inh: mouse IAP inhibition | purified mouse IAP, CDP-Star luminescence, 30 min | inhibition, % at 10 µM | 0.2% of 330,000 active | AID 2806;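 active = inhibition of at least 40% at 10 µM in the primary screen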
hIAP inh: human IAP inhibition; purified IAP, CDP-Star luminescence, 30 min; inhibition, % at 10 µM; 0.12% of 330,000 active; AID 2544;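 active = inhibition reaching a set limit with compound at 10 µM in the primary screen, cut at about 35% in these data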
Target sequence (P09923 whole entry, looked up): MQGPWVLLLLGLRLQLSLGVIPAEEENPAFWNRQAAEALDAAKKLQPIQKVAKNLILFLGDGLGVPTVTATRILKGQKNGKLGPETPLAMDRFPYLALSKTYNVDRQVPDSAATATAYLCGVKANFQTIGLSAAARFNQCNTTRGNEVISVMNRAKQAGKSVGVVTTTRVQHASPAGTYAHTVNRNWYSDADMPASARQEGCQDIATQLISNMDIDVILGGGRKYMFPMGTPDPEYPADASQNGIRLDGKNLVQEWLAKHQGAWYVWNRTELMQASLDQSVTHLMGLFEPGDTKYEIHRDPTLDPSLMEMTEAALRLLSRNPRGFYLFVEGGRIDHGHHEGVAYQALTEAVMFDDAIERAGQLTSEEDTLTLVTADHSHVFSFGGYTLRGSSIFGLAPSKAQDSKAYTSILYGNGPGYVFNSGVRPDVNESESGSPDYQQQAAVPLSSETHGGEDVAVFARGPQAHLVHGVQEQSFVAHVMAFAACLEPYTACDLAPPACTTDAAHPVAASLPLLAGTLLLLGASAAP
hIAP act: increases human intestinal alkaline phosphatase activity; purified human IAP, CDP-Star luminescence, 30 min; hits give high values; 1 = vehicle-only enzyme, 0 = enzyme-free background; activation factor at 10 µM; 0.16% of 330,000 active; AID 2524;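 active = activation factor of the enzyme at least 2-fold when tested at 20 µM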
bIAP act: increases bovine intestinal alkaline phosphatase activity; purified bovine IAP, CDP-star luminescence, 30 min; hits give high values; fold of DMSO-control signal, blank-subtracted; activation factor at 20 µM; 0.17% of 200,000 active; AID 1016;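 active = activation factor of 2 or more at 20 µM, a signal rise over negative controls twice the positive control's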
mIAP activ: mouse IAP activation; activation factor at 10 µM; muIAP, CDP-Star luminescence, 30 min; hits give high values; 1 = vehicle-only enzyme signal, 0 = enzyme-free wells; 0.24% of 330,000 active;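 active = activation factor of at least 2 at 20 µM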
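Assay system: mouse IAP enzyme; Reagent: CDP-Star chemiluminescent phosphatase substrate; Compound: DMSO-dissolved test compounds; Incubation: 30 min, room temperature; Technique: luminescence from enzymatic CDP-Star hydrolysis; Controls: DMSO-only wells and no-enzyme negative control.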
bIAP inh: intestinal alkaline phosphatase (bovine) inhibition; purified bovine IAP, CDP-star luminescence, 30 min; inhibition, % at 20 µM; 190,000 tested, under 10 active;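 active = over 50% inhibition of intestinal alkaline phosphatase at 20 µM in the single-dose screen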
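Incubation: 30 min reaction at room temperature / Material: purified bovine intestinal alkaline phosphatase (IAP) enzyme / Input: enzyme at 1/65,000,000 dilution / Dosing: 20 µM single dose / Signal: CDP-star luminescence signal / Reagent: CDP-star chemiluminescent phosphatase substrate, 30 µM final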
mIAP inh conf: mouse IAP inhibition confirmation; purified mouse IAP, CDP-Star luminescence, 30 min; 4.7% of 11,000 active; inhibition, % at 10 µM; shares compounds with mIAP inh;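 active = inhibition of at least 40% at 10 µM in either of the two replicates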
Of the large screens only hits and unclear results are named; the others gave an inactive call (follow-up assays come after a bar, where shown).

Oc1cc(O)c2c(c1)O[C@H](c1ccc(O)c(O)c1)[C@@H](O)C2	mIAP inh 78 (no result: bIAP act, bIAP inh) | mIAP inh conf 78
CCOC(=O)/C(=C\c1c[nH]c2ccccc12)NC(C)=O	none
COc1ccccc1CNC(=O)CCNS(=O)(=O)c1ccc2[nH]c(=O)oc2c1	mIAP inh 41 (no result: bIAP act, bIAP inh) | mIAP inh conf 75
COc1ccc(C(=O)NNC(=S)NC(=O)/C=C/c2cccs2)cc1	none
CC(C)(C)c1nc(NC(=O)Nc2ccccc2)sc1Br	mIAP activ 2.9 | mIAP inh conf inactive
O=C(CN1CCC(c2nc3ccccc3[nH]2)CC1)Nc1ccc2c(c1)OCO2	none
CCC(=O)NNc1ncnc2c1cnn2-c1cccc(C)c1	none
S=c1[nH]nc(-c2cc(-c3ccccc3)n[nH]2)n1/N=C/C=C/c1ccco1	mIAP inh 48.0 (no result: bIAP act, bIAP inh) | mIAP inh conf 46.9
NS(=O)(=O)c1ccc(N=Nc2c[nH]c(=O)c(O)c2)cc1	mIAP inh 68.4 (no result: bIAP act, bIAP inh) | mIAP inh conf 81.1
COc1ccc(CNc2ncnc3c2[nH]c2ccccc23)cc1	mIAP activ 3.06 (no result: bIAP act, bIAP inh) | mIAP inh conf inactive
O=C1/C(=C\c2ccco2)SC(=S)N1C1CCS(=O)(=O)C1 (stereo not drawn)	mIAP inh 63.6 (no result: bIAP act, bIAP inh) | mIAP inh conf 70.9
O=C(c1cccs1)[C@@H]1[C@@H]2C(=O)N(Cc3ccc4c(c3)OCO4)C(=O)[C@@H]2C2c3ccccc3C=CN21 (stereo partly drawn)	mIAP inh 46.1 | mIAP inh conf 43.1
CN(CCO)c1ccc(C=NNc2ccc([N+](=O)[O-])cc2S(=O)(=O)Nc2ccccc2C(=O)O)cc1	mIAP inh 45.9 (no result: bIAP act, bIAP inh) | mIAP inh conf 45.6
CC(O)c1nc2ccccc2n1C/C=C/c1ccccc1 (stereo not drawn)	none
O=C(NNC(=O)c1cc2ccccc2cc1O)Nc1ccc(F)cc1F	none (no result: bIAP act, bIAP inh)
COc1ccc(CNc2ccc(C)c(C)c2)cc1	none
O=C(c1ccco1)N1CCCC(c2nc3c(nnn3Cc3c(Cl)cccc3Cl)c(=O)[nH]2)C1 (stereo not drawn)	none (no result: bIAP act, bIAP inh)
Cc1c2cc(O)c(=O)cc-2oc2cc(O)c(O)cc12	mIAP inh 73.0 (no result: bIAP inh) | mIAP inh conf 85.6
CCOC(=O)CN1NC2(CCCCCCC2)NC1=S	none (no result: bIAP act, bIAP inh)
CCN1C(=O)/C(=C2\SC(=S)N(NC(=O)c3ccccc3O)C2=O)c2ccccc21	mIAP inh 51.1 (no result: bIAP act, bIAP inh) | mIAP inh conf 47.3
S=C(NCc1ccc(Cl)cc1Cl)NC1CCCCC1	mIAP activ 5.41 | mIAP inh conf inactive
COC(=O)c1ccc(OC(=O)/C=C/c2ccco2)cc1	none (no result: bIAP act, bIAP inh)
O=C1/C(=C\c2cccc(O)c2)SC(=S)N1Cc1ccccc1	none (no result: bIAP act, bIAP inh)
COc1ccc(N=C2NC(=O)/C(=C\c3ccco3)S2)cc1	mIAP inh 40.3 | mIAP inh conf 58.9
Oc1cc2c(cc1O)[C@H]1c3ccc(O)c(O)c3OC[C@@]1(O)C2	mIAP inh 60 (no result: bIAP act, bIAP inh) | mIAP inh conf 53
Cc1ccc(CNC(=O)C2(NC(=O)Nc3ccc(C)cc3)CCCCC2)cc1	mIAP activ 6.6 | mIAP inh conf inactive
O=C(N/N=C/c1cc(Cl)cc([N+](=O)[O-])c1O)c1ccc2c(c1)OCO2	mIAP inh 60.4 (no result: bIAP act, bIAP inh) | mIAP inh conf 67.6
CC1(C)CC(NC(=O)COc2cc3oc(=O)c4c(c3cc2Cl)CCC4)CC(C)(C)N1	none (no result: bIAP act, bIAP inh)
COc1ccccc1CNC(=O)C1(NC(=O)Nc2ccc(C)cc2)CCCCC1	hIAP act 2.8, bIAP act 4.9, mIAP activ 5.9 | mIAP inh conf inactive
N#C/C(=C\c1ccc(O)c(O)c1)C(=O)N1CCCC1	none
CCc1ccc(NC(=O)CN(C)S(=O)(=O)c2ccc3[nH]c(=O)oc3c2)cc1	mIAP inh 50.0 (no result: bIAP act, bIAP inh) | mIAP inh conf 60.8
COc1ccc(C[C@H]2CN3C(=NC[C@@H]3Cc3ccccc3)N2C[C@H](C)NC(=O)CCC2CCCCC2)cc1	none (no result: bIAP act, bIAP inh)
CNC[C@@H]1Oc2ccc(NC(=O)Nc3cccc4ccccc34)cc2C(=O)N([C@@H](C)CO)C[C@@H]1C	mIAP activ 4.25 (no result: bIAP act, bIAP inh) | mIAP inh conf inactive
CCOc1ccc(NC(=O)CN2C(=O)COc3ccc(S(=O)(=O)N4CCCCC4)cc32)cc1	none (no result: bIAP act, bIAP inh)
O=C(Nc1ccnn1C1CCN(Cc2ccccc2)CC1)C1CCCC1	none (no result: bIAP act, bIAP inh)
COc1cc(NC(=O)NC2Cc3ccccc3C2)cc(OC)c1	mIAP activ 3.37 (no result: bIAP act, bIAP inh) | mIAP inh conf inactive
O=C(Nc1ccc(Cl)c(C(F)(F)F)c1)NC1CC2CCCC(C1)N2Cc1ccccc1 (stereo not drawn)	bIAP act 2.3, mIAP activ 8.9 | mIAP inh conf inactive
O=c1c(-c2c(O)cc(O)c3c(=O)cc(-c4ccc(O)cc4)oc23)c(-c2ccc(O)cc2)oc2cc(O)cc(O)c12	mIAP inh 58.7 (no result: bIAP act, bIAP inh) | mIAP inh conf 65.0
Cc1cccc(COc2ccc(S(=O)(=O)N3CCOCC3)cc2[N+](=O)[O-])c1	none (no result: bIAP act, bIAP inh)
O=C1c2c(O)cc(O)cc2O[C@H](c2ccc(O)c(O)c2)[C@H]1O	mIAP inh 51 (no result: bIAP act, bIAP inh) | mIAP inh conf 59
CC(=O)c1cccc(N(CC(=O)Nc2cccnc2)S(C)(=O)=O)c1	none
C=CCc1cc(Cl)ccc1OC(=O)Nc1cccc(Cl)c1	mIAP activ 3.02 (no result: bIAP act, bIAP inh) | mIAP inh conf inactive
C#CCOCCOCCOCCNc1nc(N2CCN(C(=O)CCCCCCCCCCNC(=O)[C@H](CO)n3cc(CCCSC)nn3)CC2)nc(N2CCN(C(=O)CCCCCCCCCCNC(=O)[C@H](CCCN=C(N)N)n3cc(C[C@@H](C)CC)nn3)CC2)n1	mIAP activ 2.61 (no result: bIAP act, bIAP inh) | mIAP inh conf inactive
COc1ccc(Cl)cc1NC(=S)NCCC(c1ccccc1)c1ccccc1	mIAP activ 3.98 | mIAP inh conf inactive
COc1ccccc1NC(=O)CCNS(=O)(=O)c1ccc2[nH]c(=O)oc2c1	mIAP inh 41 (no result: bIAP act, bIAP inh) | mIAP inh conf 74
COc1ccc(C2(CNC(=O)c3ccc(OC)c([N+](=O)[O-])c3)CCCCC2)cc1OC	none
Cc1ccc(NC(=O)NC2(C(=O)NCc3ccccc3)CCCCC2)cc1	mIAP activ 2.7 | mIAP inh conf inactive
O=C(NNC(=O)c1cc2ccccc2cc1O)Nc1ccc(Br)cc1	none (no result: bIAP act, bIAP inh)
COc1ccc(C2CC(c3ccccc3Cl)=NN2c2ccc(S(N)(=O)=O)cc2)cc1 (stereo not drawn)	mIAP activ 2.21 (no result: hIAP inh, hIAP act, bIAP act, bIAP inh) | mIAP inh conf inactive
COc1cc(C2c3c(-c4ccccc4O)n[nH]c3C(=O)N2Cc2ccco2)cc(OC)c1OC (stereo not drawn)	none (no result: bIAP act, bIAP inh)
COc1ccccc1/C=C/C=N/n1c(-c2ccco2)n[nH]c1=S	none (no result: bIAP act, bIAP inh)
CN(C)c1ccc(N=Nc2ccccc2C(=O)OCC(=O)NCC2CCCCC2)cc1	none
Oc1cccc(O)c1O	mIAP inh 52.1 (no result: bIAP act, bIAP inh) | mIAP inh conf 57.9
Cn1cccc1CC(=O)N/N=C/c1ccc([N+](=O)[O-])cc1	none (no result: bIAP act, bIAP inh)
O=C(CN1CCC(O)(c2ccc3c(c2)OCO3)CC1)NC1CCCCC1	none
Cc1oc(-c2ccc(Cl)cc2)cc1-c1nn2c(-c3ccoc3C)nnc2s1	mIAP inh 41.4 | mIAP inh conf 49.1
COc1ccc(CCNC(=O)c2cc(-c3cc(Cl)cc(Cl)c3)oc2C)cc1	mIAP activ 4 | mIAP inh conf inactive
Nc1nonc1-n1nnc(C(=O)N/N=C/c2ccc(OCc3ccc(F)cc3)cc2)c1COc1ccccc1	none (no result: bIAP act, bIAP inh)

Source: PubChem
